Source: ChEMBL document CHEMBL5724801, “EUbOPEN Chemogenomics Library - Multiplex” (2024)
Where “and” joins values, the source holds several entries; their conditions need not be identical. Equal values may be shown once.

System: U2OS
Test: Multiplex assay against U2OS
Assay type: toxicity, cell-based
Settings: human
How it was run: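 Values for tubulin, mitochondrial-mass and membrane-permeability phenotypes are per cents of cells with healthy nuclei. These cells were identified by CellPathfinder machine-learning gating of live cells that had been stained at seeding with Hoechst33342, BioTracker Green Microtubule Cytoskeleton Dye, MitoTracker Red and Annexin V Alexa Fluor 680 and imaged on a CQ1 microscope at 37°C and 5% CO2 after compound addition. The gating first set Hoechst high-intensity objects apart from normal cells, then split normal cells into healthy, pyknosed or fragmented nuclei, and pyknosed cells into mitotic or apoptotic.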

[1] = 12 h, 1 µM, compound concentration 1 uM
[2] = 12 h, 10 µM, compound concentration 10 uM
[3] = 24 h, 1 µM, compound concentration 1 uM
[4] = 24 h, 10 µM, compound concentration 10 uM
[5] = 48 h, 1 µM, compound concentration 1 uM
[6] = 48 h, 10 µM, compound concentration 10 uM

Structure (SMILES): Cc1ccc(/C(=C\CN2CCCC2)c2ccccn2)cc1 [TRIPROLIDINE]
- Population Apoptotic (%) [1]: 85%
- Population Fragmented Nuclei (%) [1]: 29% and 18%
- Population Healthy Nuclei (%) [1]: 61% and 70%
- Population Hoechst High Intensity Objects (%) [1]: 2% and 3%
- Population Membrane Permeable-Phenotype (%) [1]: 4% and 6%
- Population Mitochondria Different-Phenotype (%) [1]: 2% and 1%
- Population Mitotic Cells (%) [1]: 15% and 14%
- Population Normal (%) [1]: 97% and 96%
- Population Pyknosed Nuclei (%) [1]: 8% and 11%
- Population Tubulin-Different-Phenotype (%) [1]: 1% and 5%
- Total Cell Count [1]: 244 and 126
- Population Apoptotic (%) [2]: 87% and 75%
- Population Fragmented Nuclei (%) [2]: 25% and 15%
- Population Healthy Nuclei (%) [2]: 64% and 77%
- Population Hoechst High Intensity Objects (%) [2]: 3% and 0%
- Population Membrane Permeable-Phenotype (%) [2]: 29% and 14%
- Population Mitochondria Different-Phenotype (%) [2]: 23% and 18%
- Population Mitotic Cells (%) [2]: 12% and 25%
- Population Normal (%) [2]: 96% and 99%
- Population Pyknosed Nuclei (%) [2]: 9% and 7%
- Population Tubulin-Different-Phenotype (%) [2]: 24% and 15%
- Total Cell Count [2]: 264 and 114
- Population Apoptotic (%) [3]: 89% and 81%
- Population Fragmented Nuclei (%) [3]: 23% and 20%
- Population Healthy Nuclei (%) [3]: 66% and 68%
- Population Hoechst High Intensity Objects (%) [3]: 1% and 4%
- Population Membrane Permeable-Phenotype (%) [3]: 4% and 9%
- Population Mitochondria Different-Phenotype (%) [3]: 3% and 6%
- Population Mitotic Cells (%) [3]: 10% and 18%
- Population Normal (%) [3]: 98% and 96%
- Population Pyknosed Nuclei (%) [3]: 9% and 11%
- Population Tubulin-Different-Phenotype (%) [3]: 2% and 5%
- Total Cell Count [3]: 297 and 150
- Population Apoptotic (%) [4]: 75% and 78%
- Population Fragmented Nuclei (%) [4]: 27% and 19%
- Population Healthy Nuclei (%) [4]: 62% and 70%
- Population Hoechst High Intensity Objects (%) [4]: 2% and 1%
- Population Membrane Permeable-Phenotype (%) [4]: 12% and 11%
- Population Mitochondria Different-Phenotype (%) [4]: 15% and 13%
- Population Mitotic Cells (%) [4]: 24% and 21%
- Population Normal (%) [4]: 97% and 98%
- Population Pyknosed Nuclei (%) [4]: 10% and 9%
- Population Tubulin-Different-Phenotype (%) [4]: 8% and 6%
- Total Cell Count [4]: 320 and 149
- Population Apoptotic (%) [5]: 86% and 76%
- Population Fragmented Nuclei (%) [5]: 17%
- Population Healthy Nuclei (%) [5]: 73% and 75%
- Population Hoechst High Intensity Objects (%) [5]: 2% and 3%
- Population Membrane Permeable-Phenotype (%) [5]: 3% and 5%
- Population Mitochondria Different-Phenotype (%) [5]: 3%
- Population Mitotic Cells (%) [5]: 13% and 23%
- Population Normal (%) [5]: 97% and 96%
- Population Pyknosed Nuclei (%) [5]: 9% and 6%
- Population Tubulin-Different-Phenotype (%) [5]: 3% and 4%
- Total Cell Count [5]: 398 and 209
- Population Apoptotic (%) [6]: 86% and 89%
- Population Fragmented Nuclei (%) [6]: 24% and 15%
- Population Healthy Nuclei (%) [6]: 65% and 74%
- Population Hoechst High Intensity Objects (%) [6]: 2% and 4%
- Population Membrane Permeable-Phenotype (%) [6]: 11% and 9%
- Population Mitochondria Different-Phenotype (%) [6]: 8%
- Population Mitotic Cells (%) [6]: 13% and 10%
- Population Normal (%) [6]: 97% and 95%
- Population Pyknosed Nuclei (%) [6]: 9%
- Population Tubulin-Different-Phenotype (%) [6]: 7% and 6%
- Total Cell Count [6]: 453 and 203

Structure (SMILES): CC(C)(C)c1cc(C(C)(C)C)c(NC(=O)c2c[nH]c3ccccc3c2=O)cc1O [IVACAFTOR]
- Population Apoptotic (%) [1]: 36.36% and 31.58%
- Population Fragmented Nuclei (%) [1]: 1.43% and 1.95%
- Population Healthy Nuclei (%) [1]: 92.26% and 85.71%
- Population Hoechst High Intensity Objects (%) [1]: 0%
- Population Membrane Permeable-Phenotype (%) [1]: 0.62% and 0.76%
- Population Mitochondria Different-Phenotype (%) [1]: 0% and 7.58%
- Population Mitotic Cells (%) [1]: 63.64% and 68.42%
- Population Normal (%) [1]: 100%
- Population Pyknosed Nuclei (%) [1]: 6.3% and 12.34%
- Population Tubulin-Different-Phenotype (%) [1]: 0.62% and 0%
- Total Cell Count [1]: 349 and 154
- Population Apoptotic (%) [2]: 44.16% and 30.95%
- Population Fragmented Nuclei (%) [2]: 2.96% and 8.38%
- Population Healthy Nuclei (%) [2]: 74.26% and 66.47%
- Population Hoechst High Intensity Objects (%) [2]: 0%
- Population Membrane Permeable-Phenotype (%) [2]: 3.59% and 13.51%
- Population Mitotic Cells (%) [2]: 55.84% and 69.05%
- Population Normal (%) [2]: 100%
- Population Pyknosed Nuclei (%) [2]: 22.78% and 25.15%
- Population Tubulin-Different-Phenotype (%) [2]: 10.76% and 1.8%
- Total Cell Count [2]: 338 and 167
- Population Apoptotic (%) [3]: 22.95% and 40%
- Population Fragmented Nuclei (%) [3]: 1.83% and 3.23%
- Population Healthy Nuclei (%) [3]: 85.77% and 86.02%
- Population Hoechst High Intensity Objects (%) [3]: 0%
- Population Membrane Permeable-Phenotype (%) [3]: 0.24% and 1.88%
- Population Mitochondria Different-Phenotype (%) [3]: 0% and 6.88%
- Population Mitotic Cells (%) [3]: 77.05% and 60%
- Population Normal (%) [3]: 100%
- Population Pyknosed Nuclei (%) [3]: 12.4% and 10.75%
- Population Tubulin-Different-Phenotype (%) [3]: 0.71% and 0%
- Total Cell Count [3]: 492 and 186
- Population Apoptotic (%) [4]: 51.81% and 29.41%
- Population Fragmented Nuclei (%) [4]: 3.33% and 6.94%
- Population Healthy Nuclei (%) [4]: 75.38% and 63.58%
- Population Hoechst High Intensity Objects (%) [4]: 0%
- Population Mitotic Cells (%) [4]: 48.19% and 70.59%
- Population Normal (%) [4]: 100%
- Population Pyknosed Nuclei (%) [4]: 21.28% and 29.48%
- Population Tubulin-Different-Phenotype (%) [4]: 8.84% and 7.27%
- Total Cell Count [4]: 390 and 173
- Population Apoptotic (%) [5]: 47.3% and 42.86%
- Population Fragmented Nuclei (%) [5]: 2.51% and 4.1%
- Population Healthy Nuclei (%) [5]: 89.07% and 81.57%
- Population Hoechst High Intensity Objects (%) [5]: 0%
- Population Membrane Permeable-Phenotype (%) [5]: 0.13% and 0.84%
- Population Mitochondria Different-Phenotype (%) [5]: 0% and 5.86%
- Population Mitotic Cells (%) [5]: 52.7% and 57.14%
- Population Normal (%) [5]: 100%
- Population Pyknosed Nuclei (%) [5]: 8.43% and 14.33%
- Population Tubulin-Different-Phenotype (%) [5]: 0.64% and 1.67%
- Total Cell Count [5]: 878 and 293
- Population Apoptotic (%) [6]: 55% and 62.65%
- Population Healthy Nuclei (%) [6]: 75.09% and 44.95%
- Population Hoechst High Intensity Objects (%) [6]: 0% and 0.5%
- Population Membrane Permeable-Phenotype (%) [6]: 2.72% and 10.11%
- Population Mitotic Cells (%) [6]: 45% and 37.35%
- Population Normal (%) [6]: 100% and 99.5%
- Population Pyknosed Nuclei (%) [6]: 22.3% and 41.92%
- Population Tubulin-Different-Phenotype (%) [6]: 11.88% and 16.85%
- Total Cell Count [6]: 538 and 199
